Converted amounts (≈) assume the structure as drawn.
Key:
Streptococcus pneumoniae [1] = test: Antibacterial activity against Streptococcus pneumoniae M46B overexpressing patA, patB and inactivated patB with single mutation by standardized agar doubling dilution method in presence of 50 uM sodium orthovanadate efflux pump inhibitor; assay type: functional
Outline: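 MICs were determined by BSAC agar doubling dilution in the presence of sodium orthovanadate at 50 μM. Cultures were grown in BHI broth for 24 h at 37°C in 5% CO2, with R6 as control. Synergy was defined as an MIC reduction of ≥2 dilutions with the inhibitor present.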

Streptococcus pneumoniae [2] = test: Antibacterial activity against Streptococcus pneumoniae M319 overexpressing patA, patB and inactivated patB with single mutation by standardized agar doubling dilution method; assay type: functional
Outline: (§1)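 MICs were determined by agar doubling dilution following BSAC guidelines, with no efflux inhibitor. Strains were grown in brain heart infusion broth for 24 h at 37°C in 5% CO2. Species identity was confirmed by Gram stain, optochin sensitivity and capsule test. Control strain R6 was tested alongside.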

Streptococcus pneumoniae [3] = test: Antibacterial activity against wild type Streptococcus pneumoniae M4 NCTC 7465 type 1 by standardized agar doubling dilution method; assay type: functional
Outline: (§2)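 MIC by agar doubling dilution following BSAC guidelines. Strains grown in brain heart infusion broth 24 h at 37°C in 5% CO2. Where an efflux pump inhibitor applies, MIC redetermined with reserpine at 20 μg/ml or sodium orthovanadate at 50 μM. Synergy taken as a fall in MIC of ≥2 dilutions with inhibitor present. Dye resistance defined relative to R6 (both dyes ≥2 dilutions higher).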

Streptococcus pneumoniae [4] = test: Antibacterial activity against Streptococcus pneumoniae M303 overexpressing patA, patB and inactivated patA with single mutation by standardized agar doubling dilution method; assay type: functional
Outline: (§3)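 MICs determined by BSAC standardized agar doubling dilution. Strains were grown in brain heart infusion broth for 24 h at 37°C in 5% CO2. Inhibitor arms had reserpine at 20 μg/ml or sodium orthovanadate at 50 μM in the agar. Mutants were made by transforming magellan2 insertion amplimers into clinical isolates and selecting on spectinomycin 100 mg/liter, with a no-DNA spontaneous-mutation control.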

Streptococcus pneumoniae [5] = test: Antibacterial activity against Streptococcus pneumoniae M307 overexpressing patA, patB and inactivated patB with single mutation by standardized agar doubling dilution method; assay type: functional; outline: as §3
Streptococcus pneumoniae [6] = test: Antibacterial activity against Streptococcus pneumoniae M308 overexpressing patA, patB and inactivated patB with single mutation by standardized agar doubling dilution method in presence of 50 uM sodium orthovanadate efflux pump inhibitor; assay type: functional; outline: as §3
Streptococcus pneumoniae [7] = test: Antibacterial activity against fluoroquinolone, dye-susceptible Streptococcus pneumoniae by standardized agar doubling dilution method; assay type: functional; outline: as §2
Streptococcus pneumoniae [8] = test: Antibacterial activity against Streptococcus pneumoniae M50A overexpressing patA, patB and inactivated patA with single mutation by standardized agar doubling dilution method in presence of 20 ug/ml reserpine efflux pump inhibitor; assay type: functional
Outline: (§4)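 MICs were determined by BSAC agar doubling dilution in the presence of reserpine at 20 μg/ml. Strains were grown in BHI broth for 24 h at 37°C in 5% CO2, with R6 as control. Synergy was defined as an MIC drop of ≥2 dilutions with the inhibitor.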

Streptococcus pneumoniae [9] = test: Antibacterial activity against fluoroquinolone-resistant Streptococcus pneumoniae M83 FQ-R overexpressing patA, patB by standardized agar doubling dilution method; assay type: functional
Outline: (§5)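 Clinical S. pneumoniae isolates grown in BHI broth 24 h at 37°C in 5% CO2. MICs by agar doubling dilution per BSAC guidelines, alone or with efflux inhibitor reserpine (20 μg/ml) or sodium orthovanadate (50 μM). Synergy defined as ≥2-dilution MIC reduction in presence of inhibitor.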

Streptococcus pneumoniae [10] = test: Antibacterial activity against Streptococcus pneumoniae M50B overexpressing patA, patB and inactivated patB with single mutation by standardized agar doubling dilution method in presence of 20 ug/ml reserpine efflux pump inhibitor; assay type: functional; outline: as §4
Streptococcus pneumoniae [11] = test: Antibacterial activity against fluoroquinolone, dye-resistant Streptococcus pneumoniae M50 overexpressing patA, patB by standardized agar doubling dilution method; assay type: functional; outline: as §2
Streptococcus pneumoniae [12] = test: Antibacterial activity against dye-resistant Streptococcus pneumoniae M46 DR overexpressing patA, patB by standardized agar doubling dilution method; assay type: functional; outline: as §1
Streptococcus pneumoniae [13] = test: Antibacterial activity against Streptococcus pneumoniae M87A overexpressing patA, patB and inactivated patA with single mutation by standardized agar doubling dilution method; assay type: functional; outline: as §1
Streptococcus pneumoniae [14] = test: Antibacterial activity against Streptococcus pneumoniae M298 overexpressing patA, patB and inactivated patA with single mutation by standardized agar doubling dilution method; assay type: functional; outline: as §3
Streptococcus pneumoniae [15] = test: Antibacterial activity against wild type Streptococcus pneumoniae M3 NCTC 7466 type 2 by standardized agar doubling dilution method; assay type: functional; outline: as §2
Streptococcus pneumoniae [16] = test: Antibacterial activity against fluoroquinolone, dye-resistant Streptococcus pneumoniae M45 overexpressing patA, patB by standardized agar doubling dilution method in presence of 50 uM sodium orthovanadate efflux pump inhibitor; assay type: functional; outline: as §2
Streptococcus pneumoniae [17] = test: Antibacterial activity against Streptococcus pneumoniae M55B overexpressing patA, patB and inactivated patB with single mutation by standardized agar doubling dilution method; assay type: functional; outline: as §1
Streptococcus pneumoniae [18] = test: Antibacterial activity against Streptococcus pneumoniae M303 overexpressing patA, patB and inactivated patA with single mutation by standardized agar doubling dilution method in presence of 20 ug/ml reserpine efflux pump inhibitor; assay type: functional; outline: as §3
Streptococcus pneumoniae [19] = test: Antibacterial activity against Streptococcus pneumoniae M298 overexpressing patA, patB and inactivated patA with single mutation by standardized agar doubling dilution method in presence of 50 uM sodium orthovanadate efflux pump inhibitor
Streptococcus pneumoniae [20] = test: Antibacterial activity against Streptococcus pneumoniae M45A overexpressing patA, patB and inactivated patA with single mutation by standardized agar doubling dilution method; assay type: functional; outline: as §1
Streptococcus pneumoniae [21] = test: Antibacterial activity against Streptococcus pneumoniae M310 overexpressing patA, patB and inactivated patB with single mutation by standardized agar doubling dilution method in presence of 50 uM sodium orthovanadate efflux pump inhibitor; assay type: functional; outline: as §3
Streptococcus pneumoniae [22] = test: Antibacterial activity against fluoroquinolone-resistant Streptococcus pneumoniae M79 FQ-R overexpressing patA, patB by standardized agar doubling dilution method in presence of 50 uM sodium orthovanadate efflux pump inhibitor; assay type: functional; outline: as §5
Streptococcus pneumoniae [23] = test: Antibacterial activity against fluoroquinolone-resistant Streptococcus pneumoniae M83 FQ-R overexpressing patA, patB by standardized agar doubling dilution method in presence of 20 ug/ml reserpine efflux pump inhibitor; assay type: functional; outline: as §5
Streptococcus pneumoniae [24] = test: Antibacterial activity against Streptococcus pneumoniae M305 overexpressing patA, patB and inactivated patB with single mutation by standardized agar doubling dilution method; assay type: functional; outline: as §3
Streptococcus pneumoniae [25] = test: Antibacterial activity against wild type Streptococcus pneumoniae R6 by standardized agar doubling dilution method in presence of 50 uM sodium orthovanadate efflux pump inhibitor; assay type: functional; outline: as §2
Streptococcus pneumoniae [26] = test: Antibacterial activity against fluoroquinolone-resistant Streptococcus pneumoniae M83 FQ-R overexpressing patA, patB by standardized agar doubling dilution method in presence of 50 uM sodium orthovanadate efflux pump inhibitor; assay type: functional
Outline: (§6)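 MIC by agar doubling dilution per BSAC guidelines; strains pregrown in brain heart infusion broth 24 h, 37°C, 5% CO2. MICs measured alone and with efflux pump inhibitors reserpine (20 μg/ml) or sodium orthovanadate (50 μM); synergy defined as ≥2-dilution MIC reduction in presence of inhibitor.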

Streptococcus pneumoniae [27] = test: Antibacterial activity against wild type Streptococcus pneumoniae M3 NCTC 7466 type 2 by standardized agar doubling dilution method in presence of 50 uM sodium orthovanadate efflux pump inhibitor; assay type: functional; outline: as §6
Streptococcus pneumoniae [28] = test: Antibacterial activity against Streptococcus pneumoniae M308 overexpressing patA, patB and inactivated patB with single mutation by standardized agar doubling dilution method; assay type: functional; outline: as §3

Row | SMILES | MIC (Streptococcus pneumoniae [1]) [µg/mL] | MIC (Streptococcus pneumoniae [2]) [µg/mL] | MIC (Streptococcus pneumoniae [3]) [µg/mL] | MIC (Streptococcus pneumoniae [4]) [µg/mL] | MIC (Streptococcus pneumoniae [5]) [µg/mL] | MIC (Streptococcus pneumoniae [6]) [µg/mL] | MIC90 (Streptococcus pneumoniae [7]) [µg/mL] | MIC (Streptococcus pneumoniae [8]) [µg/mL] | MIC (Streptococcus pneumoniae [9]) [µg/mL] | MIC (Streptococcus pneumoniae [10]) [µg/mL] | MIC (Streptococcus pneumoniae [11]) [µg/mL] | MIC (Streptococcus pneumoniae [12]) [µg/mL] | MIC (Streptococcus pneumoniae [13]) [µg/mL] | MIC (Streptococcus pneumoniae [14]) [µg/mL] | MIC (Streptococcus pneumoniae [15]) [µg/mL] | MIC (Streptococcus pneumoniae [16]) [µg/mL] | MIC (Streptococcus pneumoniae [17]) [µg/mL] | MIC (Streptococcus pneumoniae [18]) [µg/mL] | MIC (Streptococcus pneumoniae [19]) [µg/mL] | MIC (Streptococcus pneumoniae [20]) [µg/mL] | further results
1 | O=C(O)c1cn(C2CC2)c2cc(N3CCNCC3)c(F)cc2c1=O [CIPROFLOXACIN] | 0.12 | 16 (≈ 48.3 µM) | 1 (≈ 3.02 µM) | 2 (≈ 6.04 µM) | 8 (≈ 24.1 µM) | 0.12 | 0.25 (≈ 0.754 µM) | 4 | 64 (≈ 193 µM) | 4 | 64 (≈ 193 µM) | 0.25 (≈ 0.754 µM) | 8 (≈ 24.1 µM) | 8 (≈ 24.1 µM) | 1 (≈ 3.02 µM) | 1 | 2 (≈ 6.04 µM) | 1 | 8 | 1 (≈ 3.02 µM) | MIC (Streptococcus pneumoniae [7]): 0.25 µg/mL (≈ 0.754 µM); MIC (Streptococcus pneumoniae [21]): 2 µg/mL; MIC (Streptococcus pneumoniae [22]): 16 µg/mL; MIC (Streptococcus pneumoniae [23]): 64 µg/mL; MIC (Streptococcus pneumoniae [24]): 8 µg/mL (≈ 24.1 µM); MIC (Streptococcus pneumoniae [25]): 0.1 µg/mL; MIC (Streptococcus pneumoniae [26]): 1 µg/mL; MIC (Streptococcus pneumoniae [27]): 1 µg/mL; MIC (Streptococcus pneumoniae [28]): 2 µg/mL (≈ 6.04 µM)
2 | CC[n+]1c(-c2ccccc2)c2cc(N)ccc2c2ccc(N)cc21.[Br-] [HOMIDIUM BROMIDE] | 0.5 | 0.5 | 2 | 1 | 2 | 0.5 | 2 | 0.5 | 8 | 0.5 | 4 | 16 | 0.5 | 0.5 | 2 | 1 | 0.5 | 0.5 | 0.5 | 0.5 | MIC (Streptococcus pneumoniae [21]): 8 µg/mL; MIC (Streptococcus pneumoniae [22]): 0.5 µg/mL; MIC (Streptococcus pneumoniae [23]): 4 µg/mL; MIC (Streptococcus pneumoniae [24]): 0.5 µg/mL; MIC (Streptococcus pneumoniae [25]): 0.1 µg/mL; MIC (Streptococcus pneumoniae [26]): 4 µg/mL; MIC (Streptococcus pneumoniae [27]): 0.3 µg/mL; MIC (Streptococcus pneumoniae [28]): 0.25 µg/mL

Source: ChEMBL document CHEMBL1687824, “Overexpression of patA and patB, which encode ABC transporters, is associated with fluoroquinolone resistance in clinical isolates of Streptococcus pneumoniae” (2011)
